Published values from different studies.
Lines come from different studies, so protocols differ.
Dihydrofolate reductase: Dihydrofolate reductase (Bos taurus, UniProt P00376)
MAPK14: Mitogen-activated protein kinase 14 (MAPK14, Homo sapiens, UniProt Q16539)
HTR1A: 5-hydroxytryptamine receptor 1A (HTR1A, Homo sapiens, UniProt P08908)

SMILES	target	test	IC50
CNCc1cc(-c2cc(O)ccc2OC(F)(F)F)ccc1F	Estrogen receptor (ESR1, Homo sapiens, UniProt P03372, Y537S)	coactivator recruitment, TR-FRET	~18 µM
COc1ccc(N2N=C(C(=O)c3ccc(Nc4cnccn4)cc3)SC2=C(C#N)C#N)cc1	Dihydrofolate reductase	enzyme activity, inhibitor	0.36 µM
COc1cc(C=O)ccc1O	Sucrase-isomaltase, intestinal (Si, Rattus norvegicus, UniProt P23739)	enzyme activity, inhibitor, absorbance	1350 µM
Fc1ccc(Cc2[nH]nc(-c3ccccn3)c2-c2ccnc3ccccc23)cc1	MAPK14	enzyme activity, inhibitor, ADP detection	3.5 µM
NC/C(=C\F)COc1cccc(Cn2c(=S)[nH]c(=O)c3[nH]cnc32)c1	Amine oxidase [copper-containing] 3 (Rattus norvegicus, UniProt O08590)	enzyme activity, inhibitor	0.005 µM
c1ccc(-c2n[nH]cc2-c2ccncn2)nc1	MAPK14	enzyme activity, inhibitor, ADP detection	1.5 µM
N=c1sc(C(=O)c2ccc(Nc3cnccn3)cc2)nn1-c1ccccc1	Dihydrofolate reductase	enzyme activity, inhibitor	6.49 µM
c1ccc(Cn2cc(-c3ccnc4ccccc34)c(-c3ccccn3)n2)cc1	MAPK14	enzyme activity, inhibitor, ADP detection	3 µM
COc1ccccc1N1CCN(CC(C(=O)NC(C)(C)C)c2ccccc2)CC1 (stereo not drawn)	HTR1A	cAMP, antagonist, TR-FRET	0.376 µM
c1ccc(-c2[nH]ccc2-c2ccnc3ccccc23)nc1	MAPK14	enzyme activity, inhibitor, ADP detection	> 30 µM
NC(=O)c1nnn(Cc2cc(Cl)c(C(=O)c3ccc(Cl)cc3)c(Cl)c2)c1N	HTR1A	cAMP, antagonist	1.75 µM
CC(=O)C1=NN(c2ccccc2)C(=C(C#N)C(=O)c2ccc(Nc3cnccn3)cc2)S1	Dihydrofolate reductase	enzyme activity, inhibitor	1.95 µM
